Emax and ED99 data for six compounds are collected here from ChEMBL document CHEMBL1255432, “Fast standardized therapeutic-efficacy assay for drug discovery against tuberculosis” (2010).

Test [1] deals with Mycobacterium tuberculosis. The test can be described thus: Antimycobacterial activity against Mycobacterium tuberculosis H37Rv infected in B6 mouse assessed as assessed as lowest concentration to reduce bacterial burden in lungs to level of reduction achieved with higher doses orally treated in water-1% methylcellulose upto 8 days. The format is functional, Lung. In a few lines: (§1)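 B6 female mice given intratracheal H37Rv, 105 CFU/mouse in PBS, then oral once-daily treatment on days 1–8 across several doses. On day 9, lung homogenates were plated and CFU counted after 14 days. EDmax taken empirically as the lowest dose giving a lung CFU reduction statistically indistinguishable from higher doses; 5 mice/group.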

For test [2], the system named is Mycobacterium tuberculosis. The test can be described thus: Antimycobacterial activity against Mycobacterium tuberculosis H37Rv infected in B6 mouse assessed as 2 log reduction in bacterial burden in lungs orally treated in water-1% methylcellulose upto 8 days. The format is functional. The note with it: Lung, po, 192 h. In a few lines:
(§2)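 Female B6 mice, 8–10 weeks old, infected intratracheally under 3% isoflurane with 10^5 CFU H37Rv in 50 μl PBS. Oral dosing once daily from day 1 to day 8 at a range of doses; lungs harvested day 9, homogenized and plated; colonies counted after 14 days. ED99 (2-log CFU/lung reduction versus untreated controls) fitted from individual log10 CFU/lung to a logistic equation; 5 mice/group; 95% CI.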

Test [3] deals with Mycobacterium tuberculosis. The test is described as follows: Antimycobacterial activity against Mycobacterium tuberculosis H37Rv infected in B6 mouse assessed as 2 log reduction in bacterial burden in lungs orally treated in water upto 8 days. The format is functional. Conditions: Lung, po, 192 h. In a few lines: as §2
Test [4] deals with Mycobacterium tuberculosis. The test can be described thus: Antimycobacterial activity against Mycobacterium tuberculosis H37Rv infected in B6 mouse assessed as lowest concentration to reduce bacterial burden in lungs to level of reduction achieved with higher doses orally treated in water upto 8 days. The format is functional, Lung. In a few lines:
as §1

Test [5] concerns Mycobacterium tuberculosis. The test can be described thus: Antimycobacterial activity against Mycobacterium tuberculosis H37Rv infected in B6 mouse assessed as assessed as lowest concentration to reduce bacterial burden in lungs to level of reduction achieved with higher doses orally treated in water-20% captisol upto 8 days. Format: functional, Lung. In a few lines: as §1
Test [6] relates to Mycobacterium tuberculosis. The test can be described thus: Antimycobacterial activity against Mycobacterium tuberculosis H37Rv infected in B6 mouse assessed as 2 log reduction in bacterial burden in lungs orally treated in water-20% captisol upto 8 days. The note with it: Lung, po, 192 h. Format: functional. In a few lines: as §2
Test [7] relates to Mycobacterium tuberculosis. The test can be described thus: Antimycobacterial activity against Mycobacterium tuberculosis H37Rv infected in B6 mouse assessed as assessed as lowest concentration to reduce bacterial burden in lungs to level of reduction achieved with higher doses orally treated in water-20% encapsine upto 8 days. Format: functional, Lung. In a few lines: as §1

The test system of test [8] is Mycobacterium tuberculosis. The test can be described thus: Antimycobacterial activity against Mycobacterium tuberculosis H37Rv infected in B6 mouse assessed as 2 log reduction in bacterial burden in lungs orally treated in water-20% encapsine upto 8 days. The note with it: Lung, po, 192 h. Format: functional. In a few lines: as §2

As for `CC[C@@H](CO)NCCN[C@@H](CC)CO` [ETHAMBUTOL], the Emax in test [1] came to 300 mg/kg. Besides, in test [2], the ED99 stood at 21.6 mg/kg.
Turning to `NNC(=O)c1ccncc1` [ISONIAZID], the ED99 in test [3] worked out at 0.95 mg/kg. In addition, in test [4], the Emax was 25 mg/kg.
Consider `CC(=O)NC[C@H]1CN(c2ccc(N3CCOCC3)c(F)c2)C(=O)O1` [LINEZOLID], for which the Emax entry in test [1] is “>=300 mg kg-1”. Moreover, the ED99 in test [2] amounted to 28 mg/kg.
For `COc1c(N2C[C@@H]3CCCN[C@@H]3C2)c(F)cc2c(=O)c(C(=O)O)cn(C3CC3)c12` [MOXIFLOXACIN], in test [5], the Emax came to 100 mg/kg. Also, the ED99 in test [6] was 27.7 mg/kg.
For `NC(=O)c1cnccn1` [PYRAZINAMIDE], the Emax result in test [1] is recorded as “>=1000 mg kg-1”. Moreover, the ED99 in test [2] was 362 mg/kg.
As for `CO[C@H]1/C=C/O[C@@]2(C)Oc3c(C)c(O)c4c(O)c(c(/C=N/N5CCN(C)CC5)c(O)c4c3C2=O)NC(=O)/C(C)=C\C=C\[C@H](C)[C@H](O)[C@@H](C)[C@@H](O)[C@@H](C)[C@H](OC(C)=O)[C@@H]1C` [RIFAMPIN], the Emax in test [7] amounted to 30 mg/kg. In test [8], the ED99 amounted to 9.8 mg/kg.
